# High-throughput results: PubChem, several laboratories
# C8 TRAIL sens: viability loss with TRAIL in NB7+C8 cells, primary screen, TRAIL sensitizer project, cell-based, ATPlite luminescence; 360,000 compounds, 1% hits; inhibition (viability loss, TRAIL sensitization), % at 10 µM;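 active = compounds causing at least 50% loss of cell viability in the single-dose screen, relative to plate controls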
# STAT3 blocker: IL-6 driven STAT3 reporter inhibitors, primary screen, U3A cells, luciferase, luminescence, MLSCN library; IL-6 STAT3-luciferase reporter; host cell line lacks STAT1; inhibition, % at 5.5 µM; 190,000 compounds, 0.89% hits; AID 862, 2007;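 active = inhibition above the mean inhibition across all screened compounds plus 3 SD, cut at about 44% in these data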;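 note: 0% = DMSO only wells and 100% = 100 µM nifuroxazide control wells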
# PPC-1+TRAIL kill: compounds killing PPC-1 cancer cells with TRAIL present, primary screen, TRAIL potentiator project, ATPLite luminescence, uHTS | cell killing (% activity), % at 4 µM or 5 µM | PPC-1 cells + TRAIL, ATPLite viability luminescence | AID 1443, 2008 | 220,000 compounds, 0.41% hits;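 active = cell killing above 50% in the first pass at 4 µM, then a duplicate retest at 5 µM averaging 50% or more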;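 note: plate controls were cells with TRAIL plus DMSO for no effect and medium-only wells lacking cells for full effect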
# HSP90 inh: HSP90 inhibitors, primary screen, cell lysate, luminescence. Rabbit reticulocyte lysate, luciferase refolding luminescence, 3 h. inhibition, % at 5.6 µM. 290,000 compounds, 0.91% hits;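 active = inhibition above the screen-wide mean plus 3 SD, computed separately per campaign, cut at about 16% in these data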;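 note: 0% = DMSO wells and 100% = 60 µM geldanamycin wells; inhibitors lower the luminescence because luciferase stays unfolded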
# FLuc inhib CS: firefly luciferase enzyme inhibitors, primary screen, artefact control for luciferase-based inhibitor screens, biochemical, luminescence, ATPLite; 10 min; inhibition, % at 10 µM; 200,000 compounds, 1.5% hits; AID 1006, 2008;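 active = inhibition above about 50% when tested at 10 µM, limit read from the data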
# Target sequence (P08659 whole entry, looked up): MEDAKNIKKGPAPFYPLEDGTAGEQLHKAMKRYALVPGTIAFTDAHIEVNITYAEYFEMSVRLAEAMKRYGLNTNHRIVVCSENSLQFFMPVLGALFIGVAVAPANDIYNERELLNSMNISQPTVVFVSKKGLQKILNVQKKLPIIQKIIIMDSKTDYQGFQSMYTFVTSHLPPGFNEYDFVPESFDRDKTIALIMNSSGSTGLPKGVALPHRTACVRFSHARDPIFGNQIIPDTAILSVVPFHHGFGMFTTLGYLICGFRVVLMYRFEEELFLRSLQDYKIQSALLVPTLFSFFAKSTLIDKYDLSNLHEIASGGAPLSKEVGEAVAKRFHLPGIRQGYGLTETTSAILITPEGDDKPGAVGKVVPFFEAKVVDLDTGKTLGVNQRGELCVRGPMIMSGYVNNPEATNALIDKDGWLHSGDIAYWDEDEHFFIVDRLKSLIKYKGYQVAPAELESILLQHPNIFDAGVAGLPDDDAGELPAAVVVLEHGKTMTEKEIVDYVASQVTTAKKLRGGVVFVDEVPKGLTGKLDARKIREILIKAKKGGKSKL
# FLuc stim CS: FLuc activators, initial screening, artefact control for FLuc-dependent activation tests, biochemical, ATPlite luminescence. AID 1027, 2008. 200,000 tested, under 10 active. ATPlite luciferase biochemical, 10 min; 0 = ATP-free wells, 1 = DMSO control. activation factor at 10 µM. Luciferin 4-monooxygenase (Photinus pyralis), P08659;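 active = luciferase activation factor, scaled between plate controls, of at least 2 with compound at 10 µM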
#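 System: luciferase plus luciferin reagent, cell-free; medium: PBS as buffer for the ATP substrate; dosing: test compounds dosed from 2 mM stocks in 100% DMSO; timing: 10 min post-reagent at room temperature; measured by: luminescence measurement of luciferase light output; evaluation: luciferase activation, seen as luminescence increase over controls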
# Starred values were filed as active, the others as inactive; / = no result given. Compounds with a hit are over-represented: about 2.2% of the library has one in this group of screens.
SMILES,C8 TRAIL sens,STAT3 blocker,PPC-1+TRAIL kill,HSP90 inh,FLuc inhib CS,FLuc stim CS
Cc1cc(NC(=O)C2CCCCC2C(=O)O)ccc1NC(=O)c1ccccc1 (configuration not stated),10.7,/,/,3.8,/,/
Cc1ccc(-n2c(C)cc(C3=NNC(=NC4CC4)SC3)c2C)cc1C,64.3*,-10.3,22.8,6.0,63.2*,0.4
O=C(C1=C[C@@H](c2csc3ccccc23)C[C@@H](OCCCCO)O1)N1CCN(Cc2ccc3c(c2)OCO3)CC1,5.8,/,-0.7,12.9,-3.2,1
CCN(CC)c1nc(Oc2ccc(C(=O)OC)cc2)nc(N2CCOCC2)n1,8.5,-5.3,19.8,-1.8,-4.8,1
CCCNC(=O)CSCc1nc(-c2ccc(SC)cc2)oc1C,9.9,16.6,17.4,3.4,-2.6,1
Cc1ccc(CNC(=O)c2ccc(N3CCCC3=O)cc2)cc1,4.1,10.0,15.0,0.6,-2.5,1
c1cc(-c2noc(-c3ccc4c(c3)OCO4)n2)ccn1,/,18.0,/,2.6,/,/
CCC1CCCCN1C(=O)COC(=O)c1cc(C)nc2ccccc12 (configuration not stated),3.1,/,/,/,/,/
CC(C)(C)c1ccc2c(c1)C(=O)c1ccccc1C2=O,56.5*,3.2,23.5,-2.6,71.9*,0.3
CCCCN(C(=O)COc1ccc(F)cc1)c1c(N)n(CC(C)C)c(=O)[nH]c1=O,9.4,/,/,/,/,/
CCCCCCCCCCCCCCCC(O)C[N+](C)(C)CCO (configuration not stated),91.9*,/,/,/,/,/
Nn1cnnc1N/N=C/c1cc(Br)cc(Br)c1O,0.1,5.4,-8.7,68.1*,-3.7,1
Cn1c(=O)nc2n(Cc3ccccc3)c3cccc(Cl)c3cc-2c1=O,-2.6,3.7,17.5,0.8,-9.6,1.1
N/C(=N\OC(=O)CCCc1ccccc1)c1cccnc1,-11.0,3.5,-3.4,-4.7,50.2*,0.5
CCn1c2c(c(=N)c3c1CCC3)CCC2,25.5,9.1,11.5,-4.6,-8.8,1.1
O=C(c1ccc2nc(N3CCCCC3)sc2c1)N1CCN(Cc2ccc3c(c2)OCO3)CC1,-0.3,1.7,13.0,31.4*,-8.3,1.1
CSc1ccccc1-c1nnc(-c2ccc(Cl)cc2Cl)o1,45.4,15.8,24.2,2.2,59.5*,0.4
Cc1cc(C(=O)COC(=O)c2cc(O)c3ccccc3c2O)c(C)n1CC1CCCO1 (configuration not stated),0.4,-43.5,9.0,1.5,-2.7,1
Cc1cc(-c2ccccc2)nc(N/N=C/c2ccccc2F)n1,24.2,/,/,8.0,/,/
N/C(=N\OC(=O)c1ccccc1Cl)c1ccncc1,20.8,14.8,19.4,-2.8,54.4*,0.5
N/C(=N\OC(=O)c1cccc(Cl)c1)c1cccnc1,63.5*,3.6,20.7,-1.5,68.3*,0.3
CC(=O)Nc1ccc(C=NNc2nnc(NN=Cc3ccc(NC(C)=O)cc3)c3ccccc23)cc1,64.1*,/,/,/,/,/
O=C(O)CCN1C(=O)c2ccc(NC(=O)COc3ccccc3)cc2C1=O,4.1,/,/,-1.2,/,/
CCCCCCCCCCCCCCCC[N+](C)(C)CCl,90.5*,/,/,/,/,/
O=C(Nc1ccn(Cc2ccccc2)n1)c1ccc2c(c1)OCO2,28.8,0.8,40.1,-1.6,57.7*,0.4
SMILES,C8 TRAIL sens,STAT3 blocker,PPC-1+TRAIL kill,HSP90 inh,FLuc inhib CS,FLuc stim CS
O=C(O/N=C/c1ccc2c(c1)OCO2)c1ccccc1Cl,/,3.9,28.4,1.4,69.5*,0.3
O=C1/C(=C\c2cccnc2)CCc2ccccc21,11.4,-1.4,4.3,-1.5,63.1*,0.4
Cc1ccc(C(=O)Nc2ccc(N3CCOCC3)cc2)cc1S(=O)(=O)N1CCCCC1,-2.7,/,/,/,/,/
C=CCN(CC=C)S(=O)(=O)c1ccc2nc(NC(=O)C3CCCO3)sc2c1 (configuration not stated),-26.9,-2.4,6.2,4.0,-3.7,1
O=C(C#Cc1ccccc1)c1ccccc1,93.2*,/,/,/,/,/
Cn1c(=O)[nH]c(=O)c2c1nc([N+](=O)[O-])n2Cc1ccccc1,85.2*,/,30.6,0.5,/,/
COc1ccccc1NC1=C(NC(C)=O)C(=O)c2ccccc2C1=O,-8.2,-18.7,7.5,-3.8,6.6,0.9
